# From PubChem BioAssay
# GRK2 inh = human GRK2 inhibition via aptamer displacement; P25098; bead flow cytometry, FAM-aptamer displacement from GRK2; inhibition of aptamer binding, % at 10 µM; 330,000 compounds, 0.59% hits; AID 488847;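 active means inhibition of aptamer binding above 40%, roughly 3 SD of noise, on plates passing a quality check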;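 further: median bead fluorescence of bound FAM aptamer so fluorescent compounds give negative values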
# STEP inh = inhibitors of human striatal-enriched phosphatase STEP. P54829. 360,000 compounds, 0.25% hits. AID 588621. recombinant STEP, OMFP fluorogenic substrate, fluorescence. inhibition, % at 20 µM;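 active means inhibition at 20 µM, scaled per plate between control wells, above about 37%, limit read from the data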
#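 Assay system: isolated STEP enzyme. Buffer or medium: pH 6.0 Bis-Tris with DTT and Tween 20. Also added: fluorogenic phosphatase substrate OMFP at 25 µM final. Dosing: 20 µM, 1% DMSO. Timing: 20 min reaction, room temperature, in the dark. Measured by: fluorescence intensity, excitation 480 nm, emission 540 nm. Evaluation: normalized % inhibition.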
# LMPTP block = LMPTP (human) inhibition; P24666; recombinant LMPTP-A, OMFP fluorogenic substrate, fluorescence intensity; inhibition, % at 20 µM; 360,000 compounds, 0.22% hits; AID 651560;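 active means compounds that cut the enzyme signal by at least half of the control window in the single-dose screen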
# Target sequence (P24666 whole entry, looked up): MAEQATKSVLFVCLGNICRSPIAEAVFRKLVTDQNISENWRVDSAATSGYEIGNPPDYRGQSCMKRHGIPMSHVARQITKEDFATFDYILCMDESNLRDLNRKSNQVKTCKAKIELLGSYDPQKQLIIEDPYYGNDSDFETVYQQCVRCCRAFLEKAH
#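 Test system: LMPTP-A, protein tyrosine phosphatase of low molecular weight; Input: 0.625 nM enzyme; Incubation: 50 min dark incubation at room temperature; Signal: endpoint fluorescence intensity from OMFP dephosphorylation; Read-out basis: % inhibition versus control wells.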
# Scp1 inh = Scp-1 (human) phosphatase inhibition. Q9GZU7. Recombinant Scp1, phosphopeptide, malachite green phosphate absorbance. inhibition, % at 20 µM. 340,000 compounds, 0.88% hits. AID 493091;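 active means inhibition above about 50% at 20 µM, limit read from the data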
# Target sequence (Q9GZU7 76-261 limits assumed): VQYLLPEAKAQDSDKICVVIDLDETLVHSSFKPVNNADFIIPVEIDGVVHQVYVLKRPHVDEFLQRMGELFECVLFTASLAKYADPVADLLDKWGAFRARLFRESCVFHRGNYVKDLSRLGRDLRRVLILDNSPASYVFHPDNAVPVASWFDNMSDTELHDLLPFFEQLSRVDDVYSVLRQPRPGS
#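 Material – SCP-1 phosphatase catalytic domain, residues 76-261 · Buffer or medium – Acidic Tris acetate buffer with magnesium and detergent · Also added – Phospho 17-mer peptide substrate · Compound – single 20 µM dose, 1% DMSO · Times – 45 min room-temperature reaction, 5 min colour, 30 min stabiliser · Technique – Phosphate-binding colour reagent, absorbance read at 630 nm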
# DNMT1 block = DNMT1 (human) enzyme inhibition; AID 588458; 360,000 compounds, 0.83% hits; P26358; DNMT1 molecular beacon, Hinp1I cleavage, fluorescence; inhibition (reported as % activation of signal), % at 10 µM; in the data active means inhibition above about 50%
# SUMO1 PPI mod = modulators of human SUMO1-mediated protein-protein interactions; SUMO1 binding to a labelled peptide, TR-FRET, 1 h; inhibition, % at 20 µM; 360,000 compounds, 0.33% hits; in the data active means inhibition above about 37%
# Target sequence (P63165 whole entry, looked up): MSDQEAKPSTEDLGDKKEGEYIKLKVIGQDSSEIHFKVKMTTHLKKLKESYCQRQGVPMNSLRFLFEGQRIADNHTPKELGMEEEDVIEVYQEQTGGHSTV
# Scp-1 conf = Scp-1 (human) inhibition, single-dose confirmed; shares compounds with Scp1 inh; recombinant SCP-1 catalytic domain, phosphate release, malachite green absorbance; inhibition, % at 20 µM; 2,500 compounds, 61% hits; AID 540281
# MG interference = counter-screen for Scp-1 inhibitors: colorimetric interference. shares compounds with Scp1 inh. Colorimetric interference counterscreen, malachite green absorbance 630 nm. apparent inhibition (interference), % at 20 µM. 2,500 tested, under 10 active. AID 540313;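 further: compounds added after enzyme reaction finished so only phosphate colour detection is probed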
# Scp1 DSF = validation of human Scp-1 inhibitors by thermal shift binding. Recombinant SCP1, Sypro Orange thermal shift Tm. 1,500 compounds, 25% hits. thermal shift relative to vanadate control, % at 40 µM. AID 540329. shares compounds with Scp1 inh;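 active means substances whose mean melting-temperature shift, as a percentage of the reference inhibitor's shift, reaches about 5.3%, limit read from the data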
# Hits are given with their value; – = inactive; · = no result given. A selection: hits, their analogues and other compounds. The true share with any hit is near 2.1%.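 How the source made its calls, unless noted: active means inhibition of at least 30% at 20 µM; inactive means the rest.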
SMILES,GRK2 inh,STEP inh,LMPTP block,Scp1 inh,DNMT1 block,SUMO1 PPI mod,Scp-1 conf,MG interference,others
CCN1CCN(Cc2ccc(NC(=O)c3ccc(C)c(NC(=O)c4ccno4)c3)cc2C(F)(F)F)CC1,–,–,–,–,–,–,·,·,
O=C(COc1ccc2oc(-c3ccccc3)cc(=O)c2c1)NCc1ccco1,–,–,–,82,–,–,59,–,Scp1 DSF=–
CC1=NN(c2ccccc2)C(=O)/C1=C\C=C\c1ccccc1,–,–,–,–,–,–,·,·,
COc1ccc(S(=O)(=O)N(C)C[C@@H]2OCc3cn(nn3)CCCC(=O)N([C@@H](C)CO)C[C@H]2C)cc1,·,–,–,·,–,–,·,·,
O=C(CC1Oc2ccccc2NC1=O)NC1CCCC1 (stereo not drawn),–,–,–,–,–,–,·,·,
COc1cc(N)c(C(=O)c2nccc3cc(OC)c(OC)cc23)cc1OC,–,–,–,–,–,–,·,·,
CCc1nnc(NC(=O)CC(C)c2ccccc2)s1 (stereo not drawn),–,–,–,58,–,–,–,–,
O=C(O)COc1ccc2c(c1)O/C(=C\c1ccco1)C2=O,–,76.7,–,75.4,69.3,–,70.4,–,Scp1 DSF=7.5
CCCC1CCC(c2ccc(OCC)cc2)=CC1=O (stereo not drawn),–,–,–,–,–,–,·,·,
O=C(N/N=C/c1ccc([N+](=O)[O-])cc1)c1cccs1,–,–,–,60,–,–,53,–,Scp1 DSF=–
CCCCSc1nc2c(cc1C#N)CCC2,–,–,–,–,–,–,·,·,
CC(OC(=O)Cn1ccccc1=O)C(=O)Nc1cc(Cl)cc(Cl)c1 (stereo not drawn),–,–,–,–,–,–,·,·,
CC(=O)Nc1ccc(S(=O)(=O)N(C)CC(=O)OCC(=O)N2CCCCCC2)cc1,–,–,–,–,–,–,·,·,
Cc1ccc(S(=O)(=O)C(C#N)c2nc3ccccc3nc2N2CC(C)OC(C)C2)cc1C (stereo not drawn),–,–,–,79,–,–,–,–,
COc1ccccc1S(=O)(=O)N(C)C[C@@H]1OCc2cn(nn2)CCCC(=O)N([C@H](C)CO)C[C@H]1C,·,–,–,·,–,–,·,·,
CCn1c(CNC(=O)COc2ccc(C(C)C)cc2)nnc1SCC(=O)Nc1cc(F)ccc1C,–,–,–,85.1,–,–,46.1,–,Scp1 DSF=–
CN(CCOc1ccccc1)CC(=O)Nc1cccc(C#N)c1,–,–,–,–,–,–,·,·,
CCN(C(=O)COC(=O)c1ccccc1Oc1ccccc1)c1c(N)n(Cc2ccccc2)c(=O)[nH]c1=O,·,–,–,–,–,–,·,·,
CCOC(=O)C1(C)Oc2ccccc2C(c2ccc(OC)cc2)=C1C(=O)OC (stereo not drawn),–,–,–,–,–,–,·,·,
Cc1cc2c(NC3CCCCC3)ncnc2s1,–,–,–,–,–,–,·,·,
COCCn1c(SCC(=O)Nc2ccc(F)cc2)nc2c(c1=O)SCC2,·,–,–,·,–,–,·,·,
CCOC(=O)C1(C)Oc2ccccc2C(C(=O)OC)=C1C(=O)OC (stereo not drawn),–,–,–,94,–,–,53,–,Scp1 DSF=–
COc1ccc(S(=O)(=O)N(C)C[C@H]2Oc3ccc(NC(=O)c4ccncc4)cc3C(=O)N([C@H](C)CO)C[C@@H]2C)cc1,–,–,–,73.7,–,–,–,–,
C=CCC[C@H](Cc1ccc(F)cc1)C(=O)OC[C@H](Cc1c[nH]c2ccccc12)NC(=O)[C@H](CC=C)CC(=O)N(CCO)Cc1ccccc1,–,–,–,–,–,–,·,·,
O=C(Nc1ccccc1C(=O)N1CCCCCC1)c1ccccc1,–,–,–,58,–,–,–,–,
SMILES,GRK2 inh,STEP inh,LMPTP block,Scp1 inh,DNMT1 block,SUMO1 PPI mod,Scp-1 conf,MG interference,others
COc1ccccc1C(=O)OCc1c(F)cccc1Cl,–,–,–,–,–,–,·,·,
CN(C)c1cccc(N=C2C=C(N3CCOCC3)CC(C)(C)C2)c1,–,–,–,99,–,–,79,–,Scp1 DSF=–
Cn1ncc(C#N)c1/N=C/N(Cc1ccccc1)Cc1ccccc1,–,–,–,73,–,–,–,–,
COc1ccc(-c2csc3nc(C(C)(C)C)oc(=O)c23)cc1OC,–,–,–,–,–,–,·,·,
O=C(N=Nc1c(O)[nH]c2ccc([N+](=O)[O-])cc12)c1ccccc1Cl,–,73,–,99,–,–,70,–,Scp1 DSF=16
O=C(Nc1nc2ccccc2s1)C1CCN(S(=O)(=O)c2cc([N+](=O)[O-])ccc2Cl)CC1,–,–,–,68,–,–,64,–,Scp1 DSF=11
O=C(COC(=O)c1ccc(CO)cc1)Nc1ccc2ccccc2c1,–,–,–,–,–,–,·,·,
COc1ccccc1CNCCS(=O)(=O)NN1CCOCC1,–,–,–,–,–,–,·,·,
Cc1cc(OC(=O)c2c(C)cc(OC(=O)c3c(C)cc(O)cc3O)cc2O)cc(O)c1C(=O)O,–,–,–,–,–,–,·,·,
Cc1cc(C(=O)Nc2ccccc2C(=O)O)c(C)o1,–,–,–,–,–,–,·,·,
CCOC(CNCc1cc(C)c2[nH]c3ccccc3c2c1C)OCC,·,–,–,–,–,–,·,·,
COc1ccc(CCn2c(C(C)C)nc3c(c(=O)c4ccccc4n3C)c2=O)cc1,–,–,–,58.5,–,–,–,–,
COc1ccccc1C(=O)N1CCN(C(=O)[C@H]2O[C@@H](n3ccc(=O)[nH]c3=O)[C@H](O)[C@@H]2O)CC1,·,–,–,·,–,–,·,·,
O=C(NCc1cc(C(F)(F)F)ccc1Cl)c1cccc2c1C(=O)c1ccc(N3CCCCC3)cc1S2(=O)=O,–,–,–,–,–,–,·,·,
CCOc1cc(/C=C\c2nc(O)c([N+](=O)[O-])c(=O)[nH]2)ccc1OC(C)C,–,–,–,–,–,–,·,·,
COc1ccccc1C1=NOC(C)(c2sc(-c3ccc(Cl)cc3)nc2C)C1 (stereo not drawn),–,–,–,–,–,–,·,·,
Cc1cc2c(cc1C)NC(=O)C(C)CN2 (stereo not drawn),·,–,–,·,–,–,·,·,
